Rows were chosen to be rich in hits. Some 2.2% of all compounds tested hit in one or more screens of this group.
F508del corr: F508del CFTR correction, initial screen, CFBE line, single point; AID 720511, 2013; 350,000 tested, 0.36% active; activity (quench increase), % at 7.58 µM; CFBE cells, YFP halide quenching; stimulated with forskolin plus potentiator P3; % fluorescence drop versus neutral controls;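 active = mean added fluorescence quench of at least 8% versus neutral control, with both replicates also reaching 8%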;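 note: cells transiently co-express mutant CFTR-F508del with the halide-sensitive YFP; corrector assay measuring rescue of mutant channel to the surface after 24 h compound exposure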
dFosB act: activators of delta FosB homodimer, primary screen, biochemical, fluorescence polarization, TAMRA-CDK5 oligo, single point; purified delta FosB; percent of positive-control signal above neutral wells; Protein FosB (Mus musculus), P13346; AID 493131, 2011; activation, % at 25 µM; 340,000 tested, 0.99% active;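 active = mean activation above about 17%, with every replicate also reaching it, limit read from the data, passing the limit was not always enough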
Target sequence (P13346 whole entry, looked up): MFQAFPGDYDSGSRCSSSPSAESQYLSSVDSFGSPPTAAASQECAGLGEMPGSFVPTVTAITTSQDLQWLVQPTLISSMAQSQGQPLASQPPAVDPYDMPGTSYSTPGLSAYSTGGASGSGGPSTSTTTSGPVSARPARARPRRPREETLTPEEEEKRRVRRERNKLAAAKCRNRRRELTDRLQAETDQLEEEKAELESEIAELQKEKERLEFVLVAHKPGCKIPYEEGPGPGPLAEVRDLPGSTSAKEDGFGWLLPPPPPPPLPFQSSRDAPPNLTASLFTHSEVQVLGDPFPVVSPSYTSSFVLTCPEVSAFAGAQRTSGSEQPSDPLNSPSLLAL
S100A4 inh HTS: inhibitors of S100A4-myosin IIA peptide binding, primary screen, biochemical, fluorescence polarization, TAMRA-MyoIIA peptide; AID 652163, 2013; 360,000 tested, 0.14% active; inhibition, % at 10.7 µM;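 active = mean inhibition of at least 70% across replicates, with every replicate also reaching that level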
Target sequence (P26447 whole entry, looked up): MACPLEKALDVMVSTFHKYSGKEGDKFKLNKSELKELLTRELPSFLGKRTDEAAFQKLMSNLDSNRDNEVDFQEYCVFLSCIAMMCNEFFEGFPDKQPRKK
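System – human S100A4 monomer protein, biochemical binding assay · Buffer or medium – Calcium-containing HEPES buffer, pH 7.2 · Timing – 5 min between mix addition and reading · Also added – TAMRA-labelled myosin IIA heavy-chain peptide probe, 5 nM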
FGF22 binding-1: binders of human FGF22 protein, primary screen, FGF22 synaptogenesis inhibitor project, biophysical, thermal shift, single point; Fibroblast growth factor 22 (Homo sapiens), Q9HCT0; recombinant FGF22 thermal shift, SYPRO orange fluorescence; percent of sucrose octasulfate shift, DMSO zero; 340,000 tested, 1.5% active; activity (Tm shift, normalised), % at 9.99 µM;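 active = mean Tm shift, scaled 0 neutral to 100 positive control, at about 1.3% or above, every replicate too, limit read from the data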
Target sequence (Q9HCT0 whole entry, looked up): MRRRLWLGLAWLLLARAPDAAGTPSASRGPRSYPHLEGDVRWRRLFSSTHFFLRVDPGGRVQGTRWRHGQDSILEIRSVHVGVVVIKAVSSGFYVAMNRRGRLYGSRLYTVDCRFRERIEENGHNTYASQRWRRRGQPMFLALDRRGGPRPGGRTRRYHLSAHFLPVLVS
FGF22 binding-2: binders of human FGF22 protein, dose response, FGF22 synaptogenesis inhibitor project, biophysical, thermal shift, cherry-pick retest; shares compounds with FGF22 binding-1; recombinant FGF22 thermal shift, SYPRO orange fluorescence; thermal shift activity, °C (ΔTm) at 38 µM; 1,000 tested, 2% active; AID 720646, 2013;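 active = fitted rise in melting shift crosses a set limit at or below the top valid dose tested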
FGF22 TSA: binders of human FGF22 protein, dose response, FGF22 synaptogenesis inhibitor project, biophysical, thermal shift, dry powder; shares compounds with FGF22 binding-1; Thermal shift assay, SYPRO orange, melting temperature shift; Tm shift (activity), % at 38 µM; 50 tested, under 10 active; AID 743017, 2013;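 active = compounds whose fitted dose curve of melting temperature shift rises past a set threshold within the tested doses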
TSA no protein: compound-only thermal shift signal without protein, dose response, artefact control for FGF22 binder project, biochemical, cherry-picked samples, RT-PCR instrument; shares compounds with FGF22 binding-1; 1,000 tested, 2% active; AID 743019, 2013; AC50, µM (highest dose often 38 µM); compound-only SYPRO orange thermal shift counter-screen, no protein;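 active = rising signal whose fitted curve reaches the 0.54 level within the top valid dose, showing a melting point, actives reach about 13 µM in these data; inactive = the rest, including activity in the opposite direction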; note: value is where the raw curve crosses a fixed level and not half-maximal
The depositor's hits bear a star; i = inactive; nt = no result given; [ ] = remark or other dose.

SMILES	F508del corr	dFosB act	S100A4 inh HTS	FGF22 binding-1	FGF22 binding-2	TSA no protein	others
COc1ccc(C(=O)Nc2nc(CC(=O)NCCc3cccc(OC)c3)cs2)cc1	-2	-12	-12	0	nt	nt
C[C@@H]1CCCCO[C@H](CN(C)CC2CCCCC2)[C@H](C)CN([C@H](C)CO)C(=O)c2cc(NC(=O)Nc3ccc4c(c3)OCO4)ccc2O1	0	nt	14	0	nt	nt
COc1ccccc1NC(=O)N[C@@H]1CC[C@H](CCn2cc(-c3ccccc3OC)nn2)O[C@@H]1CO	-1	nt	9	1.3*	0.13	i
C[C@H](O)C#Cc1ccc2c(c1)O[C@H](CN(C)C(=O)Cc1ccccn1)[C@@H](C)CN([C@H](C)CO)S2(=O)=O	1	nt	4	1.4*	-0.082	i
CO[C@@H](CN(C)S(=O)(=O)c1cccc(Cl)c1)[C@@H](C)CN([C@H](C)CO)S(=O)(=O)c1cccc(Cl)c1	2	nt	-5	1.6*	0.25[42 µM]	i
COCCNC(=O)c1cccc2c(-c3cnn(C)c3)coc12	-4	nt	-5	2.4*	0.039	i
Cn1c(=O)[nH]c(=O)c2c1nc(SCC(O)CO)n2CCCc1ccccc1 (configuration not stated)	3	-11	-1	1.4*	0.026	i
O=C(O)C1CCN(S(=O)(=O)Cc2ccccc2)CC1	1	1	0	12*	0.18	i
Cc1ccc(C(=O)Nc2nc(=O)n(C(=O)CC(C)C)s2)cc1	nt	-4	-8	0	nt	nt
C[C@@H]1CCCCO[C@@H](CN(C)S(=O)(=O)c2ccc(Cl)cc2)[C@@H](C)CN([C@H](C)CO)C(=O)c2cc(NS(C)(=O)=O)ccc2O1	-2	nt	1	0	nt	nt
O=C([C@@H]1[C@@H](CO)[C@@H]2Cn3c(ccc(C4=CCCC4)c3=O)[C@H]1N2C(=O)c1ccccc1)N1CCOCC1	-1	nt	-2	0	nt	nt
CC(=O)Nc1ccc(NC(=O)Nc2ccccc2)cc1	-1	4	6	1.8*	0.19	i	FGF22 TSA=0
Cc1noc(C)c1S(=O)(=O)Nc1ccc2c(c1)CC(=O)N([C@@H](C)CO)C[C@@H](C)[C@H](CN(C)S(=O)(=O)c1ccc(F)cc1)O2	4	nt	5	0	nt	nt
C/C=C/c1ccc([C@H]2[C@@H](CO)N(C(=O)CC)C23CN(C(=O)c2ccccc2)C3)cc1	0	nt	3	1.4*	0.075	i
O=C(Nc1ccc(S(=O)(=O)N2CCOCC2)cc1)c1ccc(F)cc1	0	-6	-1	1.4*	nt	i	FGF22 TSA=0
COc1cc(CCC(=O)OCC(=O)Nc2c(F)cccc2F)cc(OC)c1OC	-2	-8	3	0	nt	nt
COc1ccc2c3c([nH]c2c1)[C@@H](CO)N(C(=O)C1CCCC1)CC31CN(C(=O)c2ccncc2)C1	-2	nt	1	0	nt	nt
O=C(C1CCCCC1)N1CC[C@@H]2[C@@H](CO)Nc3ccc(Br)cc3[C@@H]21	6	nt	-1	0	nt	nt
Cc1cccc(S(=O)(=O)N2C[C@H](O)COC[C@H]3O[C@H](CC(=O)Nc4ccccc4)CC[C@@H]32)c1	0	nt	0	1.8*	-0.025[42 µM]	i
COc1ccc(-n2nc3c(N4CCC(C(=O)NCCc5ccccc5C)CC4)nnc(C)c3c2C)cc1	nt	-1	nt	nt	nt	nt
COc1cccc(NC(=O)N(C)C[C@H]2Oc3cc(-c4ccccc4F)ccc3S(=O)(=O)N([C@@H](C)CO)C[C@@H]2C)c1	-3	nt	-7	0	nt	nt
Cn1cc([N+](=O)[O-])c(C(=O)Nc2ccc3nc(-c4ccccc4)[nH]c3c2)n1	-5	-9	-2	15*	0.22	i
C[C@@H]1CN([C@H](C)CO)C(=O)Cc2cc(NS(=O)(=O)c3cccs3)ccc2O[C@@H]1CN(C)S(=O)(=O)c1ccc(F)cc1	2	nt	-1	0	nt	nt
Cc1ccc(NC(=O)c2ccc(Cl)c(S(=O)(=O)NCC3CCCO3)c2)c(O)c1 (configuration not stated)	1	-11	5	30*	0.18	i
COc1ccc(CC(=O)OCn2nnc3ccccc3c2=O)cc1OC	-4	-3	-9	0	nt	nt
SMILES	F508del corr	dFosB act	S100A4 inh HTS	FGF22 binding-1	FGF22 binding-2	TSA no protein	others
CC(C)C[C@@H](CN(C)N=O)N(C[C@H](Cc1ccccc1)N(CCc1ccccc1)N=O)N=O	3	-18	-11	1.6*	0.029	i
C[C@@H]1CN([C@@H](C)CO)S(=O)(=O)c2ccc(-c3ccccc3)cc2O[C@@H]1CN(C)S(C)(=O)=O	-2	nt	-26	0	nt	nt
COc1ccc(NC(=O)Nc2ccc3c(c2)C(=O)N([C@@H](C)CO)C[C@H](C)[C@@H](CN(C)C(=O)c2ccccc2)OCCCC[C@H](C)O3)cc1	-1	nt	-6	0	nt	nt
Cc1sc2nc(CN3CCCC3)nc(N3CCC(C(N)=O)CC3)c2c1C	nt	0	nt	nt	nt	nt
CO[C@H](CN(C)S(=O)(=O)c1cccc(Cl)c1)[C@H](C)CN([C@@H](C)CO)S(=O)(=O)c1cccc(Cl)c1	0	nt	-8	1.8*	0.12[42 µM]	i
c1ccc(NCc2ccccn2)cc1	0	-1	3	1.4*	0.23	i
CC(=O)Nc1ccc(NC(=O)C(C)OC(=O)c2cccc(S(=O)(=O)N3CCCCCC3)c2)cc1 (configuration not stated)	-2	0	-3	0	nt	nt
C[C@H](CO)N1C[C@H](C)[C@@H](CN(C)S(=O)(=O)c2ccc(F)cc2)Oc2ncc(-c3ccncc3)cc2C1=O	1	nt	-7	0	nt	nt
Cc1nnc(NC(=O)CSc2nnc(CCNC(=O)c3ccccc3F)n2C)s1	-2	-6	-8	0	nt	nt
Oc1cc(O)cc(-c2cc3ccc(O)cc3o2)c1	-1	9	2	2.1*	0.007	i
Cc1ccn(-c2ccc(NC(=O)c3cccs3)cc2)n1	-1	-2	-18	1.8*	0.088	i	FGF22 TSA=0
COc1ccccc1-c1ccc2c(c1)O[C@@H](CN(C)C(=O)Nc1cccc(F)c1)[C@H](C)CN([C@@H](C)CO)S2(=O)=O	4	nt	-16	2.0*	-0.15	11µM*
CC(C)c1c(C(=O)N/N=C/c2c[nH]c3ccccc23)nnn1-c1nonc1N	1	-3	3	2.3*	nt	i	FGF22 TSA=1
CCn1nccc1C(=O)Nc1ccccc1OC	2	-2	6	0	nt	nt
Oc1cccc(-c2sc3ccccc3c2-c2ccc(OCCN3CCCCC3)cc2)c1	1	nt	4	-1	nt	nt
CCNC(=O)Nc1ccc2c(c1)C(=O)N(C)[C@H]1CC[C@H](CC(=O)NCc3ccc(F)cc3)O[C@H]1CO2	1	nt	11	28*	-0.024	i
CCC(=NCCc1c(C)[nH]c2ccc(OC(F)(F)F)cc12)C1=C(O)CC(c2ccccc2)CC1=O (configuration not stated)	0	-10	-2	0	nt	nt

Screening results as filed in PubChem.
